Tests used:
[1] = Cytotoxicity against human OVCAR3 cells after 5 days by sulforhodamine B assay; assay type: functional, OVCAR-3
MDA-MB-468 = test: Cytotoxicity against human MDA-MB-468 cells after 5 days by sulforhodamine B assay; assay type: functional
Outline: (§1)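 Cancer lines were seeded at 800–6000 cells per well according to growth rate, 24 h before compound overlay. After culture, cells were fixed in situ and stained with sulforhodamine B. GI50 values were derived by curve fitting.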

[2] = biological target: T1, Dual specificity protein kinase TTK (Homo sapiens, UniProt P33981); test: Inhibition of amino terminal GST-fused full length human TTK using His6-SUMO-TTK-N as substrate preincubated for 15 mins prior to ATP addition by indirect ELISA detection system
T1 sequence (P33981 whole entry): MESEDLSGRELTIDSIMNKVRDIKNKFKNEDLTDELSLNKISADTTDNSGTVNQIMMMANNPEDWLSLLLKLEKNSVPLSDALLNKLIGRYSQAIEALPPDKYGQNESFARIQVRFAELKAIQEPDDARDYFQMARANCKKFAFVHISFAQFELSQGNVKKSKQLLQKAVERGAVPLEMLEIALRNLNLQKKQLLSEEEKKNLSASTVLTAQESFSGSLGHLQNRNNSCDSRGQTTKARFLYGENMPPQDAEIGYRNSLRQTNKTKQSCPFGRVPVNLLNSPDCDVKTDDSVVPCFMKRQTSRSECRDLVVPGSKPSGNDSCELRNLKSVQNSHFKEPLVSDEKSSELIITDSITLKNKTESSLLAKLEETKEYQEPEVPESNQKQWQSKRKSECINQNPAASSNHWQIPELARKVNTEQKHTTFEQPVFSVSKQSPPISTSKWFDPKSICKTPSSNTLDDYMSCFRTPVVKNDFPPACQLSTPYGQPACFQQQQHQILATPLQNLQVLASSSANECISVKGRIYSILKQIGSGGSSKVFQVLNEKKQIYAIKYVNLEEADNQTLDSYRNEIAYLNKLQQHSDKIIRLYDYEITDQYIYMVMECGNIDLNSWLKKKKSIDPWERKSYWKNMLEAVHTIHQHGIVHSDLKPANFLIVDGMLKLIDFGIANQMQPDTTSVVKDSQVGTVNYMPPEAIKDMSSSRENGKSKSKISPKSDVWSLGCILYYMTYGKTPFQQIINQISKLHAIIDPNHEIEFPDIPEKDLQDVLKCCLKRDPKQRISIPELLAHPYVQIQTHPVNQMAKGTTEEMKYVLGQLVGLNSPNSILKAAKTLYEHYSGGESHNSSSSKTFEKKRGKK

[3] = Half life in rat liver microsomes at 1 uM by LC-MS analysis; assay type: ADME; details: liver microsomes
[4] = Half life in mouse liver microsomes at 1 uM by LC-MS analysis; assay type: ADME; details: liver microsomes
[5] = Cytotoxicity against human HCT116 cells after 5 days by sulforhodamine B assay; assay type: functional, HCT-116; outline: as §1
[6] = biological target: Aurora kinase B/Inner centromere protein (Homo sapiens, UniProt Q96GD4); test: Inhibition of AURKB/INCENP (unknown origin) preincubated for 15 mins prior to ATP addition by FRET-based homogenous assay; assay type: protein-complex assay
Outline: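 The enzyme was AURKB/INCENP in a FRET-based homogeneous assay run to kit specifications, with ATP at 128 μM. […] Each IC50 came from a single determination, reported with its standard fitting error.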

Cytochrome P450 3A4 = Cytochrome P450 3A4 (Homo sapiens, UniProt P08684); test: Inhibition of human CYP3A4 using BFC as substrate preincubated for 10 mins followed by enzyme/substrate addition measured after 30 mins by fluorescence assay; assay type: ADME
Homo sapiens = species on record: Homo sapiens; test: Selectivity ratio of IC50 for AURKB/INCENP (unknown origin) to IC50 for amino terminal GST-fused full length human TTK
[7] = Homo sapiens, MDA-MB-468, 120 h

Chain of Aurora kinase B/Inner centromere protein (Q96GD4 whole entry): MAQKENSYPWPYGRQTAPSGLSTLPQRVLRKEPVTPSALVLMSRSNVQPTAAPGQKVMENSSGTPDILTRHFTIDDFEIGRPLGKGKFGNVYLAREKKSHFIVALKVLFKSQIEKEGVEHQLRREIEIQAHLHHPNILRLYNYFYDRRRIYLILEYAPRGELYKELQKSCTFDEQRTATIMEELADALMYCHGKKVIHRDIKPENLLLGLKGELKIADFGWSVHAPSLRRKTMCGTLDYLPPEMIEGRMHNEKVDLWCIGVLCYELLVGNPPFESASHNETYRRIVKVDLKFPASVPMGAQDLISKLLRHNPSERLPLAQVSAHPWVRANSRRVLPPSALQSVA
Chain of Aurora kinase B/Inner centromere protein (Q9NQS7 whole entry, further chain): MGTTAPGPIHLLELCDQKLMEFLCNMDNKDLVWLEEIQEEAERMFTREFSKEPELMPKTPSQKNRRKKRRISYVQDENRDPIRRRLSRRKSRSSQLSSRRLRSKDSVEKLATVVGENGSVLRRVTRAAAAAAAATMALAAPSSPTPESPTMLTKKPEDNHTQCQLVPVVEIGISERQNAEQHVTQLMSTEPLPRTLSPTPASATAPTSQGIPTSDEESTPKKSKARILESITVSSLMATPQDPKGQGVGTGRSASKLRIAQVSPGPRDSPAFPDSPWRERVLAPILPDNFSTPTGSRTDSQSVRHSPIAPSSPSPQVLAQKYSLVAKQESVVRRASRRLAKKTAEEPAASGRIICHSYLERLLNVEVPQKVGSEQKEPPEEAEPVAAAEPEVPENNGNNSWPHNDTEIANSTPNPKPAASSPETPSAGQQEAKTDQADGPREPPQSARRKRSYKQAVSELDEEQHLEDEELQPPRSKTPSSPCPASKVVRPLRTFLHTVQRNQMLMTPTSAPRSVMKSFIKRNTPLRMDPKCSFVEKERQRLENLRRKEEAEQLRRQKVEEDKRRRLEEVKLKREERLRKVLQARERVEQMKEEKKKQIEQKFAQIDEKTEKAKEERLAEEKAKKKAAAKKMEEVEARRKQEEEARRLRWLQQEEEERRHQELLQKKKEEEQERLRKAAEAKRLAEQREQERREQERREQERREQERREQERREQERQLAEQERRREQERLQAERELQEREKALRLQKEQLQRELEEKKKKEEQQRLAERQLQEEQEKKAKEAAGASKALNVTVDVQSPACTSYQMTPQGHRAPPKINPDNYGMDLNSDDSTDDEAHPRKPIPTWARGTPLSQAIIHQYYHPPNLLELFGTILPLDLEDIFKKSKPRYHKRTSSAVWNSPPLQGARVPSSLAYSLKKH
Chain of Cytochrome P450 3A4 (P08684 whole entry, the tested form may be a part): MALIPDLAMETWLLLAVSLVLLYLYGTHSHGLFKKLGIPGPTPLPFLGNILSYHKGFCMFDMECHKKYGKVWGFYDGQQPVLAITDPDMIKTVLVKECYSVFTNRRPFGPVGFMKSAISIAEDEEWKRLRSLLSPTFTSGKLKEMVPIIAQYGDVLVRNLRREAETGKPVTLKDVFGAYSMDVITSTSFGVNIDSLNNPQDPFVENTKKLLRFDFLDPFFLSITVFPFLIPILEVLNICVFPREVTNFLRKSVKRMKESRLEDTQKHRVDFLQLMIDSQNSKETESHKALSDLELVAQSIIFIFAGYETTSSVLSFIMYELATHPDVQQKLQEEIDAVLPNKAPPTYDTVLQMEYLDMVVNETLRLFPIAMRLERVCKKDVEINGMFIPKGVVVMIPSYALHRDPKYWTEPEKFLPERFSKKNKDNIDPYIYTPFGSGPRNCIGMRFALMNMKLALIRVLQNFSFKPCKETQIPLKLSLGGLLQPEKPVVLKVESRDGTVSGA

| SMILES | GI50 ([1]; Homo sapiens, OVCAR-3, 120 h) | GI50 (MDA-MB-468; [7]) | IC50 [2] | GI50 ([5]; Homo sapiens, HCT-116, 120 h) | IC50 [6] | further results |
| --- | --- | --- | --- | --- | --- | --- |
| CC(C)C[C@H](NC(=O)c1ccc2[nH]nc(-c3ccc(N4[C@H]5CC[C@H]4CC(O)C5)cc3)c2c1)c1ccccn1 (stereo partly specified) | 140 nM | 17 nM | 1.7 nM | 2 nM | 1500 nM | half-life at 1 µM [3]: 48 min; half-life at 1 µM [4]: > 60 min |
| O=CN1CCC(Oc2ccc(-c3n[nH]c4ccc(C(=O)NC(c5ccccc5)C5CC5)cc34)cc2)CC1 (racemic) | – | 360 nM | 16 nM | 130 nM | – | IC50 (Cytochrome P450 3A4): 1500 nM |
| NS(=O)(=O)c1cccc(-c2n[nH]c3ccc(C(=O)NC(c4ccccc4)C4CC4)cc23)c1 (stereo unspecified) | – | – | – | – | 5000 nM | – |
| O=C(N[C@@H](c1ccccn1)C1CC1)c1ccc2[nH]nc(-c3ccc(N4[C@H]5CC[C@H]4CC(O)C5)cc3)c2c1 (stereo in doubt; 87) | – | – | 2.7 nM | – | 1700 nM | GI50 [1]: 310 nM; GI50 (MDA-MB-468): 210 nM; IC50 (Cytochrome P450 3A4): 1400 nM; GI50 [5]: 48 nM |
| O=C(NCC1(N2CCOCC2)CCCCC1)c1ccc2[nH]nc(-c3ccc(N4CC5CCC(C4)O5)cc3)c2c1 | 690 nM | 650 nM | 18 nM | 150 nM | – | – |
| CN1[C@@H]2CC[C@H]1C[C@@H](Oc1ccc(-c3n[nH]c4ccc(C(=O)NC(c5ccccc5)C5CC5)cc34)cc1)C2 (mixture of isomers) | – | 130 nM | 2.8 nM | 30 nM | 93 nM | IC50 (Cytochrome P450 3A4): 2400 nM |
| CC[C@@H](NC(=O)c1ccc2[nH]nc(-c3ccc(OC4CCN(C)CC4)cc3)c2c1)c1ccccc1Cl | – | – | – | – | 38 nM | – |
| O=C(NCC1(N2CCOCC2)CCCCC1)c1ccc2[nH]nc(-c3ccc(N4C5CCC4COC5)cc3)c2c1 | 17 nM | 25 nM | 1.1 nM | 1 nM | 800 nM | half-life at 1 µM [3]: 9.6 min; half-life at 1 µM [4]: 2.7 min |
| CN1CCC(Oc2ccc(-c3n[nH]c4ccc(C(=O)NC(c5ccccn5)C5CCCC5)cc34)cc2)CC1 (racemic) | – | – | – | – | 180 nM | – |
| CN1CCC(Oc2ccc(-c3n[nH]c4ccc(C(=O)NC(c5ccccc5)C5CC5)cc34)cc2)CC1 (racemic) | – | – | – | – | 57 nM | – |
| O=C(N[C@H](c1ccccn1)C1CCCC1)c1ccc2[nH]nc(-c3ccc(N4[C@H]5CC[C@H]4CC(O)C5)cc3)c2c1 (stereo in doubt; 76) | – | – | – | – | – | Ratio IC50 (Homo sapiens): > 100 |
| O=C(N[C@H](c1ccccc1F)C1CC1)c1ccc2[nH]nc(-c3ccc(N4C5CCC4COC5)cc3)c2c1 | – | – | – | – | 470 nM | – |
| O=C(N[C@@H](c1ccccc1F)C1CC1)c1ccc2[nH]nc(-c3ccc(N4C5CCC4COC5)cc3)c2c1 | – | – | – | – | 980 nM | IC50 (Cytochrome P450 3A4): 240 nM |
| CC(C)[C@H](NC(=O)c1ccc2[nH]nc(-c3ccc(N4C5CCC4COC5)cc3)c2c1)c1ccccc1Cl | – | – | – | – | 1900 nM | IC50 (Cytochrome P450 3A4): 60 nM |
| O=C(N[C@@H](c1ccccn1)C1CCCC1)c1ccc2[nH]nc(-c3ccc(N4[C@H]5CC[C@H]4CC(O)C5)cc3)c2c1 (stereo partly specified) | 90 nM | 30 nM | 4.1 nM | 15 nM | 1800 nM | Ratio IC50 (Homo sapiens): > 100; IC50 (Cytochrome P450 3A4): 230 nM; half-life at 1 µM [3]: 22 min; half-life at 1 µM [4]: > 60 min |
| CN1CCC(Oc2ccc(-c3n[nH]c4ccc(NC(=O)C(c5ccccn5)C5CCCC5)cc34)cc2)CC1 (racemic) | – | – | – | – | 71 nM | – |
| O=C(N[C@H](c1ccccn1)C1CC1)c1ccc2[nH]nc(-c3ccc(N4C5CCC4COC5)cc3)c2c1 | 18 nM | 15 nM | 1.4 nM | 2 nM | 360 nM | half-life at 1 µM [3]: > 60 min; half-life at 1 µM [4]: > 60 min |
| O=C(N[C@H](c1ccccn1)C1CCCC1)c1ccc2[nH]nc(-c3ccc(N4C5CCCC4COC5)cc3)c2c1 | 200 nM | 180 nM | 8.3 nM | 25 nM | 2800 nM | half-life at 1 µM [4]: 50 min |
| CC(C)C[C@H](NC(=O)c1ccc2[nH]nc(-c3ccc(N4[C@H]5COC[C@H]4CC(O)C5)cc3)c2c1)c1ccccn1 (mixture of isomers) | – | – | – | – | 230 nM | – |
| O=C(N[C@@H](c1ncccn1)C1CCCC1)c1ccc2[nH]nc(-c3ccc(N4[C@H]5CC[C@H]4CC(O)C5)cc3)c2c1 (stereo partly specified) | 160 nM | 150 nM | 3.9 nM | 20 nM | 850 nM | half-life at 1 µM [4]: > 60 min |
| O=C(N[C@@H](c1ccccn1)C1CCCC1)c1ccc2[nH]nc(-c3ccc(N4C5CCC4COC5)cc3)c2c1 | – | – | – | – | 1400 nM | IC50 (Cytochrome P450 3A4): 360 nM |
| CC(C)C[C@@H](NC(=O)c1ccc2[nH]nc(-c3ccc(N4[C@H]5CC[C@H]4CC(O)C5)cc3)c2c1)c1ccccn1 (stereo partly specified) | 82 nM | 26 nM | 2.7 nM | 5 nM | 1600 nM | half-life at 1 µM [3]: 25 min; half-life at 1 µM [4]: > 60 min |
| O=CN1CCC(Oc2ccc(-c3n[nH]c4ccc(C(=O)NC(c5ccccn5)C5CC5)cc34)cc2)CC1 (racemic) | – | 260 nM | 9.4 nM | 35 nM | 95 nM | IC50 (Cytochrome P450 3A4): 1500 nM |
| CC(C)C[C@H](NC(=O)c1ccc2[nH]nc(-c3ccc(N4[C@H]5CCC[C@H]4CC(O)C5)cc3)c2c1)c1ccccn1 (stereo partly specified) | 730 nM | 450 nM | 14 nM | 150 nM | 980 nM | Ratio IC50 (Homo sapiens): > 100 |
| O=C(NCC1(N2CCOCC2)CCCCC1)c1ccc2[nH]nc(-c3ccc(N4CCC(O)CC4)cc3)c2c1 | – | 210 nM | 230 nM | 48 nM | – | – |
| CN1CCN(c2ccc(-c3n[nH]c4ccc(NC(=O)C(c5ccsc5)N5CCCC5)cc34)cc2S(C)(=O)=O)CC1 (racemic) | – | 900 nM | 18 nM | 280 nM | – | – |
| O=C(NC(c1ccccc1)C1CC1)c1ccc2[nH]nc(-c3cccc(N4CCOCC4)c3)c2c1 (racemic) | – | 7800 nM | 340 nM | 5600 nM | – | – |
| CN1[C@@H]2CC[C@H]1C[C@H](Oc1ccc(-c3n[nH]c4ccc(C(=O)NC(c5ccccc5)C5CC5)cc34)cc1)C2 (mixture of isomers) | – | 160 nM | 7.3 nM | 33 nM | – | – |
| O=C(N[C@H](c1ccccn1)C1CCCC1)c1ccc2[nH]nc(-c3ccc(N4[C@H]5CC[C@H]4CC(O)C5)cc3)c2c1 (stereo in doubt; 88) | – | – | – | – | – | Ratio IC50 (Homo sapiens): > 100 |

Reference: ChEMBL document CHEMBL3421533, “The Discovery of Orally Bioavailable Tyrosine Threonine Kinase (TTK) Inhibitors: 3-(4-(heterocyclyl)phenyl)-1H-indazole-5-carboxamides as Anticancer Agents” (J Med Chem, 2015)
